Reference: ChEMBL document CHEMBL3526106, “Cytochrome P450 regulation by α-tocopherol in Pxr-null and PXR-humanized mice” (Drug Metab Dispos, 2013)

Columns and labels:
Parameters in all cases: dose 500 mg/kg
Mus musculus [1] = experiment: Effect on Ugt1a7c gene expression in wild type mouse liver at 500 mg/kg for 7 to 14 days dosed through vitamin E-deficient base diet by qPCR method; type: ADME, organism-based; settings: in vivo, po
Summary of the method: (§1)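 Male mice on vitamin E deficient diet, switched at eight weeks to the same diet with 500 mg/kg DL-α-tocopheryl acetate (controls kept deficient); killed at nine or 10 weeks, livers flash frozen. Hepatic mRNA by SYBR Green qPCR with 25 ng cDNA and 150 nM primers, triplicate reactions; comparative threshold cycle method against β-actin, fold change versus deficient diet; mean ± SEM, two-tailed t-test.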

Mus musculus [2] = experiment: Effect on Ugt1a7c gene expression in male PXR null mouse liver at 500 mg/kg for 7 to 14 days dosed through vitamin E-deficient base diet by qPCR method; type: ADME, organism-based; settings: in vivo, po; summary of the method: as §1
Mus musculus [3] = experiment: Effect on Ugt1a9 gene expression in male PXR-humanized mouse liver at 500 mg/kg for 7 to 14 days dosed through vitamin E-deficient base diet by qPCR method; type: ADME, organism-based; settings: in vivo, po; summary of the method: as §1
Mus musculus [4] = experiment: Effect on Ugt1a10 gene expression in wild type mouse liver at 500 mg/kg for 7 to 14 days dosed through vitamin E-deficient base diet by qPCR method; type: ADME, organism-based; settings: in vivo, po; summary of the method: as §1
Mus musculus [5] = experiment: Effect on Ugt1a10 gene expression in male PXR-humanized mouse liver at 500 mg/kg for 7 to 14 days dosed through vitamin E-deficient base diet by qPCR method; type: ADME, organism-based; settings: in vivo, po; summary of the method: as §1
Mus musculus [6] = experiment: Effect on Ugt2b5 gene expression in male PXR null mouse liver at 500 mg/kg for 7 to 14 days dosed through vitamin E-deficient base diet by qPCR method; type: ADME, organism-based; settings: in vivo, po; summary of the method: as §1
Mus musculus [7] = experiment: Effect on Ugt2b5 gene expression in male PXR-humanized mouse liver at 500 mg/kg for 7 to 14 days dosed through vitamin E-deficient base diet by qPCR method; type: ADME, organism-based; settings: in vivo, po; summary of the method: as §1
Mus musculus [8] = experiment: Effect on Ugt2b34 gene expression in wild type mouse liver at 500 mg/kg for 7 to 14 days dosed through vitamin E-deficient base diet by qPCR method; type: ADME, organism-based; settings: in vivo, po; summary of the method: as §1
Cyp2b10 = experiment: Induction of Cyp2b10 gene expression in wild type mouse liver at 500 mg/kg for 7 to 14 days dosed through vitamin E-deficient base diet by qPCR method; type: ADME, organism-based; settings: po, read-out: FC; summary of the method: as §1
Mus musculus [9] = experiment: Reduction in Cyp4a10 gene expression in PXR-humanized mouse liver at 500 mg/kg for 7 to 14 days dosed through vitamin E-deficient base diet by qPCR method; type: ADME, organism-based; settings: in vivo, po
Summary of the method: (§2)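 Male mice (wild-type, Pxr-null, hPXR; NCI-bred) on vitamin E-deficient diet from 3 weeks of age; at 8 weeks half switched to same base diet supplemented with 500 mg/kg DL-α-tocopheryl acetate, rest kept deficient. Livers harvested at 9 and 10 weeks. qPCR: 25 ng cDNA, 150 nM each primer, SYBR Green, triplicate; comparative Ct vs β-actin; fold change enriched vs deficient diet; mean ± SEM, two-tailed unpaired t-test.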

Cyp2c37 = experiment: Induction of Cyp2c37 gene expression in male PXR-humanized mouse liver at 500 mg/kg for 7 to 14 days dosed through vitamin E-deficient base diet by qPCR method; type: ADME, organism-based; settings: po, read-out: FC; summary of the method: as §1
Mus musculus [10] = experiment: Induction of Cyp2c39 gene expression in wild type mouse liver at 500 mg/kg for 7 to 14 days dosed through vitamin E-deficient base diet by qPCR method; type: ADME, organism-based; settings: in vivo, po; summary of the method: as §1
Mus musculus [11] = experiment: Drug metabolism in male PXR-humanized mouse assessed as urinary alpha-carboxyethylhydroxychroman glycine level at 500 mg/kg for 7 to 14 days dosed through vitamin E-deficient base diet by UPLC-ESI-QTOFMS method based metabolomics analysis; type: ADME, organism-based, Urine; settings: in vivo, po
Mus musculus [12] = experiment: Drug metabolism in male wild type mouse assessed as urinary alpha-carboxyethylhydroxychroman glucuronide level at 500 mg/kg for 7 to 14 days dosed through vitamin E-deficient base diet by UPLC-ESI-QTOFMS method based metabolomics analysis; type: ADME, organism-based, Urine; settings: in vivo, po
Mus musculus [13] = experiment: Drug metabolism in male PXR-humanized mouse assessed as urinary alpha-carboxymethylbutylhydroxychroman glucuronide level at 500 mg/kg for 7 to 14 days dosed through vitamin E-deficient base diet by UPLC-ESI-QTOFMS method based metabolomics analysis; type: ADME, organism-based, Urine; settings: in vivo, po
Summary of the method: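 Male mice from three weeks of age on vitamin E deficient diet; at eight weeks, 24 h predose urine in metabolic cages, then half switched to the same diet supplemented with 500 mg/kg DL-α-tocopheryl acetate. 24 h urine collected at nine and 10 weeks. Urinary metabolites quantitated by UPLC-MRM on triple-quadrupole MS against authentic standards and calibration curves, normalized to urinary creatinine (µmol/mmol creatinine); mean ± SEM, two-tailed unpaired t-test.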

Mus musculus [14] = experiment: Drug metabolism in male wild type mouse assessed as urinary alpha-carboxyethylhydroxychroman glycine level at 500 mg/kg for 7 to 14 days dosed through vitamin E-deficient base diet by UPLC-ESI-QTOFMS method based metabolomics analysis; type: ADME, organism-based, Urine; settings: in vivo, po
Mus musculus [15] = experiment: Induction of Cyp2c39 gene expression in male PXR null mouse liver at 500 mg/kg for 7 to 14 days dosed through vitamin E-deficient base diet by qPCR method; type: ADME, organism-based; settings: in vivo, po; summary of the method: as §1
Mus musculus [16] = experiment: Effect on Ugt1a1 gene expression in male PXR-humanized mouse liver at 500 mg/kg for 7 to 14 days dosed through vitamin E-deficient base diet by qPCR method; type: ADME, organism-based; settings: in vivo, po; summary of the method: as §1
Mus musculus [17] = experiment: Effect on Ugt1a6a gene expression in wild type mouse liver at 500 mg/kg for 7 to 14 days dosed through vitamin E-deficient base diet by qPCR method; type: ADME, organism-based; settings: in vivo, po; summary of the method: as §1
Mus musculus [18] = experiment: Effect on Ugt1a6b gene expression in male PXR null mouse liver at 500 mg/kg for 7 to 14 days dosed through vitamin E-deficient base diet by qPCR method; type: ADME, organism-based; settings: in vivo, po; summary of the method: as §1
Mus musculus [19] = experiment: Effect on Ugt1a6b gene expression in male PXR-humanized mouse liver at 500 mg/kg for 7 to 14 days dosed through vitamin E-deficient base diet by qPCR method; type: ADME, organism-based; settings: in vivo, po; summary of the method: as §1
Mus musculus [20] = experiment: Drug metabolism in male wild type mouse assessed as urinary alpha-carboxymethylbutylhydroxychroman glucuronide level at 500 mg/kg for 7 to 14 days dosed through vitamin E-deficient base diet by UPLC-ESI-QTOFMS method based metabolomics analysis; type: ADME, organism-based, Urine; settings: in vivo, po
Mus musculus [21] = experiment: Drug metabolism in male PXR null mouse assessed as urinary alpha-carboxyethylhydroxychroman glucuronide level at 500 mg/kg for 7 to 14 days dosed through vitamin E-deficient base diet by UPLC-ESI-QTOFMS method based metabolomics analysis; type: ADME, organism-based, Urine; settings: in vivo, po
Mus musculus [22] = experiment: Induction of Cyp4f13 gene expression in male PXR-humanized mouse liver at 500 mg/kg for 7 to 14 days dosed through vitamin E-deficient base diet by qPCR method; type: ADME, organism-based; settings: in vivo, po; summary of the method: as §2
Mus musculus [23] = experiment: Induction of Cyp4f14 gene expression in male PXR null mouse liver at 500 mg/kg for 7 to 14 days dosed through vitamin E-deficient base diet by qPCR method; type: ADME, organism-based; settings: in vivo, po; summary of the method: as §2
Mus musculus [24] = experiment: Induction of Cyp4f15 gene expression in male PXR-humanized mouse liver at 500 mg/kg for 7 to 14 days dosed through vitamin E-deficient base diet by qPCR method; type: ADME, organism-based; settings: in vivo, po; summary of the method: as §2
Mus musculus [25] = experiment: Induction of Cyp4f15 gene expression in wild type mouse liver at 500 mg/kg for 7 to 14 days dosed through vitamin E-deficient base diet by qPCR method; type: ADME, organism-based; settings: in vivo, po; summary of the method: as §2
Mus musculus [26] = experiment: Induction of Cyp4f16 gene expression in wild type mouse liver at 500 mg/kg for 7 to 14 days dosed through vitamin E-deficient base diet by qPCR method; type: ADME, organism-based; settings: in vivo, po; summary of the method: as §2
Mus musculus [27] = experiment: Induction of Cyp4f18 gene expression in male PXR-humanized mouse liver at 500 mg/kg for 7 to 14 days dosed through vitamin E-deficient base diet by qPCR method; type: ADME, organism-based; settings: in vivo, po; summary of the method: as §2

## CC(=O)Oc1c(C)c(C)c2c(c1C)CCC(C)(CCCC(C)CCCC(C)CCCC(C)C)O2 (racemic) [alpha-TOCHOPHERYL ACETATE]
Mus musculus [1]
  Activity: Not Active
Mus musculus [2]
  Activity: Not Active
Mus musculus [3]
  Activity: Not Active
Mus musculus [4]
  Activity: Not Active
Mus musculus [5]
  Activity: Not Active
Mus musculus [6]
  Activity: Not Active
Mus musculus [7]
  Activity: Not Active
Mus musculus [8]
  Activity: Not Active
Cyp2b10
  fold induction: 7.3
Mus musculus [9]
  fold change (FC): 2.4
Cyp2c37
  fold induction: 2
Mus musculus [10]
  Activity: Not Active
Mus musculus [11]
  Drug metabolism: metabolite_detected
Mus musculus [12]
  Drug metabolism: metabolite_detected
Mus musculus [13]
  Drug metabolism: metabolite_detected
Mus musculus [14]
  Drug metabolism: metabolite_detected
Mus musculus [15]
  Activity: Not Active
Mus musculus [16]
  Activity: Not Active
Mus musculus [17]
  Activity: Not Active
Mus musculus [18]
  Activity: Not Active
Mus musculus [19]
  Activity: Not Active
Mus musculus [20]
  Drug metabolism: metabolite_detected
Mus musculus [21]
  Drug metabolism: metabolite_detected
Mus musculus [22]
  Activity: Not Active
Mus musculus [23]
  Activity: Not Active
Mus musculus [24]
  Activity: Not Active
Mus musculus [25]
  Activity: Not Active
Mus musculus [26]
  Activity: Not Active
Mus musculus [27]
  Activity: Not Active
